Test results: ChEMBL document CHEMBL1147538, “Antibacterial activity of glycine betaine analogues: involvement of osmoporters” (Bioorg Med Chem Lett, 2004)

Columns and labels:
Format in all cases: functional, organism-based
[1] = system: Sinorhizobium meliloti; assay: Effect (1 mM) on Sinorhizobium meliloti growth under stressing conditions; Expressed as absorbance (OD) at 570 nm; Control 1.46 nm
[2] = system: Aeromonas hydrophila; assay: Effect (1 mM) on Aeromonas hydrophila growth under stressing conditions; Expressed as absorbance (OD) at 570 nm; Control 1.65 nm
How it was run: (§1)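 Aerobic culture in a defined classic medium (M63, M9, SMM or LAS, chosen per species). Hyperosmotic stress was imposed with NaCl at 0.3–0.5 M final, set by each bacterium's salt tolerance. Each betaine analogue was added at 1 mM. Bacterial yield was read as absorbance at 570 nm and compared with a control culture without analogue.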

[3] = system: Citrobacter freundii; assay: Effect (1 mM) on Citrobacter freundii growth under stressing conditions; Expressed as absorbance (OD) at 570 nm; Control 1.09 nm; how it was run: as §1
[4] = system: Salmonella enterica; assay: Effect (1 mM) on Salmonella enterica growth under stressing conditions; Expressed as absorbance (OD) at 570 nm; Control 1.23 nm; how it was run: as §1
[5] = system: Bacillus subtilis; assay: Effect (1 mM) on Bacillus subtilis growth under stressing conditions; Expressed as absorbance (OD) at 570 nm; Control 3.20 nm; how it was run: as §1
[6] = system: Klebsiella pneumoniae; assay: Effect (1 mM) on Klebsiella pneumoniae growth under stressing conditions; Expressed as absorbance (OD) at 570 nm; Control 1.80 nm; how it was run: as §1
[7] = system: Dickeya chrysanthemi; assay: Effect (1 mM) on Erwinia chrysanthemi growth under stressing conditions; Expressed as absorbance (OD) at 570 nm; Control 1.97 nm; how it was run: as §1
[8] = system: Pseudomonas aeruginosa; assay: Effect (1 mM) on Pseudomonas aeruginosa growth under stressing conditions; Expressed as absorbance (OD) at 570 nm; Control 1.24 nm
[9] = system: Brevibacterium linens; assay: Effect (1 mM) on Brevibacterium linens growth under stressing conditions; Expressed as absorbance (OD) at 570 nm; Control 1.76 nm
[10] = system: Acinetobacter baumannii; assay: Effect (1 mM) on Acinetobacter baumannii growth under stressing conditions; Expressed as absorbance (OD) at 570 nm; Control 1.14 nm; how it was run: as §1
[11] = system: Enterobacter cloacae; assay: Effect (1 mM) on Enterobacter cloacae growth under stressing conditions; Expressed as absorbance (OD) at 570 nm; Control 1.25 nm; how it was run: as §1
[12] = system: Corynebacterium glutamicum; assay: Effect (1 mM) on Corynebacterium glutamicum growth under stressing conditions; Expressed as absorbance (OD) at 570 nm; Control 0.87 nm; how it was run: as §1
[13] = system: Serratia marcescens; assay: Effect (1 mM) on Serratia marcescens growth under stressing conditions; Expressed as absorbance (OD) at 570 nm; Control 1.03 nm; how it was run: as §1
[14] = system: Escherichia coli; assay: Effect (1 mM) on Escherichia coli growth under stressing conditions; Expressed as absorbance (OD) at 570 nm; Control 1.24 nm; how it was run: as §1
[15] = system: Enterococcus faecalis; assay: Effect (1 mM) on Enterococcus faecalis growth under stressing conditions; Expressed as absorbance (OD) at 570 nm; Control 1.16 nm
How it was run: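 Enterococcus was grown aerobically in defined M9 medium made hyperosmotic with NaCl (0.3–0.5 M final, set by tolerance). Each betaine analogue was supplied at 1 mM. Yield was read as OD at 570 nm against an untreated control.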

SMILES | Absorbance [1] | Absorbance [2] | Absorbance [3] | Absorbance [4] | Absorbance [5] | Absorbance [6] | Absorbance [7] | Absorbance [8] | Absorbance [9] | Absorbance [10] | Absorbance [11] | Absorbance [12] | Absorbance [13] | Absorbance [14] | Absorbance [15]
C[N+](C)(CC(=O)O)Cc1ccccc1 | 2.3 | 0.16 | 1.32 | 1.24 | 3.2 | 0.46 | 0.22 | 0.06 | 0.88 | 0.93 | 1.05 | 0.43 | 0.21 | 0.12 | 1.24
C[N+](C)(CC(=O)O)Cc1ccc([N+](=O)[O-])cc1 | 1.85 | 0.06 | 0.03 | 0.07 | 0.18 | 0.23 | 0.06 | 0.16 | 1.74 | 0.19 | 0.24 | 0.33 | 0.07 | 0.09 | 1.23
COc1cccc(C[N+](C)(C)CC(=O)O)c1 | 1.7 | 1.05 | 1.23 | 1.11 | 3.2 | 0.7 | 0.25 | 1.07 | 1.45 | 1.16 | 1.11 | 0.63 | 0.48 | 0.18 | 1.12
C[N+](C)(CC(=O)O)Cc1ccccc1[N+](=O)[O-] | 1.9 | 0.2 | 0.06 | 0.23 | 3.06 | 0.4 | 0.11 | 0.11 | 1.52 | 0.72 | 0.46 | 0.26 | 0.09 | 0.08 | 1.3
